Assay results from ChEMBL document CHEMBL1155599, “Ancistrolikokines A-C: new 5,8'-coupled naphthylisoquinoline alkaloids from Ancistrocladus likoko” (J Nat Prod, 2000).
Converted amounts (≈) assume the structure as drawn.

Legend:
Plasmodium falciparum [1] = experiment: Antimalarial activity after 48 hrs against Plasmodium falciparum NF54 infected human erythrocytes by [3H]hypoxanthine uptake; type: functional, organism-based
Method in brief: (§1)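 Modified [3H]hypoxanthine incorporation assay; infected human red blood cells exposed to serial drug dilutions for 48 h at 37 °C under reduced O2/elevated CO2, then [3H]hypoxanthine added and incubated a further 24 h; harvested on glass fiber filters, scintillation counted. IC50 from sigmoidal inhibition curve; duplicates, repeated at least once. NF54 is drug-sensitive, K1 is chloroquine/pyrimethamine-resistant.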

Plasmodium falciparum [2] = experiment: Antimalarial activity after 48 hrs against Plasmodium falciparum K1 infected human erythrocytes by [3H]hypoxanthine uptake; type: functional, organism-based; method in brief: as §1
[3] = Cytotoxicity against rat L6 cells after 72 hrs; type: cell-based; conditions: read-out: MIC

SMILES | IC50 (Plasmodium falciparum [1]) [µg/mL] | IC50 (Plasmodium falciparum [2]) [µg/mL] | MCC at 72 h [3] [µg/mL]
COc1cc(O)c(-c2ccc(OC)c3c(O)cc(C)cc23)c2c1[C@@H](C)N(C)[C@H](C)C2 [ANCISTROLIKOKINE C] | 6.23 (≈ 15.3 µM) | 0.924 (≈ 2.27 µM) | –
COc1cc(O)c2c(c1-c1ccc(O)c3c(OC)cc(C)cc13)C[C@@H](C)N(C)[C@@H]2C [ANCISTROLIKOKINE A] | 0.191 (≈ 0.469 µM) | 0.14 (≈ 0.344 µM) | 90
COc1cc(O)c(-c2ccc(OC)c3c(O)cc(C)cc23)c2c1[C@H](C)N[C@H](C)C2 [ANCISTROLIKOKINE B] | 0.538 (≈ 1.37 µM) | 0.208 (≈ 0.529 µM) | 30
COc1cc(C)cc2c(-c3c(O)cc(O)c4c3C[C@@H](C)N[C@@H]4C)ccc(O)c12 [KORUPENSAMINE A] | 0.024 (≈ 0.0632 µM) | 0.072 (≈ 0.19 µM) | 100
